# Measurements from ChEMBL document CHEMBL4602702, “Red-Emitting Dibenzodiazepinone Derivatives as Fluorescent Dualsteric Probes for the Muscarinic Acetylcholine M2 Receptor” (J Med Chem, 2020).
# Active and inactive are the calls of the source. No cut-off for these calls is given here.
# Columns and labels:
# [1] = target: T1, Muscarinic acetylcholine receptor M1 (Homo sapiens, UniProt P11229); assay: Displacement of [3H]-NMS from human muscarinic M1 receptor stably expressed in CHO-K9 cells by radioligand competitive binding assay; assay type: cell-based
# T1 sequence (P11229 whole entry): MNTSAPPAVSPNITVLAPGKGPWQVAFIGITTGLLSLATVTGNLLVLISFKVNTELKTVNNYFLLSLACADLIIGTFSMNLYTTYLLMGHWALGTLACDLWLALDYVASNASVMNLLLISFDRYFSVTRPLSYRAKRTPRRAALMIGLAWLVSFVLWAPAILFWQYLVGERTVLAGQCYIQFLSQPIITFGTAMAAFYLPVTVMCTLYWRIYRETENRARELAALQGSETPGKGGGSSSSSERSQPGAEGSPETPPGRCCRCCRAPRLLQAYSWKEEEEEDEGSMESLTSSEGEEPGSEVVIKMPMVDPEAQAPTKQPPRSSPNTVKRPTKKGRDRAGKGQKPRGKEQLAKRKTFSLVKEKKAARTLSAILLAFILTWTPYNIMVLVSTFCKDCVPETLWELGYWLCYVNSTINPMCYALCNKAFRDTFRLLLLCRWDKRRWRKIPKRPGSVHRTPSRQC
# How it was run: (§1)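 Equilibrium competition binding at live CHO-hMxR cells with [3H]NMS at M1 0.2, M2 0.2, M3 0.2, M4 0.1, M5 0.3 nM. […] Four-parameter logistic fit converted to pKi; at least three experiments in triplicate (some two).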
# [2] = target: T2, Muscarinic acetylcholine receptor M5 (Homo sapiens, UniProt P08912); assay: Displacement of [3H]-NMS from human muscarinic M5 receptor stably expressed in CHO-K9 cells by radioligand competitive binding assay; assay type: cell-based; how it was run: as §1
# T2 sequence (P08912 whole entry): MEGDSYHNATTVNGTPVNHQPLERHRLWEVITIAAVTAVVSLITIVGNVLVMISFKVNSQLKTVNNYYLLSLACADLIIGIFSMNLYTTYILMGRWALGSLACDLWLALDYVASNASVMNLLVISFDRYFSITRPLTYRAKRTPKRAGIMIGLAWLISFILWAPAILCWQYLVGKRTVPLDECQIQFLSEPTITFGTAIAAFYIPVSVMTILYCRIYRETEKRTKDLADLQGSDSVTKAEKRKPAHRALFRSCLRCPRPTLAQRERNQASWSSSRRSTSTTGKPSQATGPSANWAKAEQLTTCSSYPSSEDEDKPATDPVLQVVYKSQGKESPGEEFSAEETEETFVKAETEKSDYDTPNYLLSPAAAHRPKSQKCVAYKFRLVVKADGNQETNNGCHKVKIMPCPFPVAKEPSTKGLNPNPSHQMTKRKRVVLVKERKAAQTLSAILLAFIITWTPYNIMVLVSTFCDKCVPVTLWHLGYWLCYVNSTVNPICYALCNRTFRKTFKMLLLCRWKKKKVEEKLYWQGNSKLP
# [3] = target: T3, Muscarinic acetylcholine receptor M4 (Homo sapiens, UniProt P08173); assay: Antagonist activity at human muscarinic M4 receptor expressed in HEK293 cells co-expressing HA-Galphaq/i5 assessed as inhibition of carbachol-induced IP1 accumulation at 22 degree C pre-incubated for 180 mins followed by carbachol addition and further incubated at 37 degree C for 90 mins by HTRF assay; assay type: functional, cell-based
# T3 sequence (P08173 whole entry): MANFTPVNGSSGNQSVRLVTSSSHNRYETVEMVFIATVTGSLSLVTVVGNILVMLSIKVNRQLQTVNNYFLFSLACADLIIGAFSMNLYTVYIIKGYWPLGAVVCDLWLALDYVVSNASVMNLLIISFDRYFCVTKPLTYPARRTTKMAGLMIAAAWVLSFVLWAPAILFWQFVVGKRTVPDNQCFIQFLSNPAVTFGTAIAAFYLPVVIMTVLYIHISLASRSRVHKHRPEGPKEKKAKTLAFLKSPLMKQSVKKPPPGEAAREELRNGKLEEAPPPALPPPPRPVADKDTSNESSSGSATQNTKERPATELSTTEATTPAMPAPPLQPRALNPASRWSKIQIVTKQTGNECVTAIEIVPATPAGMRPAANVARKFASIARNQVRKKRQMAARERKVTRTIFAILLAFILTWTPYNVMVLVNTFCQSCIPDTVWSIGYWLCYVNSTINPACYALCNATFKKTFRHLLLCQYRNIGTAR
# [4] = target: T4, Muscarinic acetylcholine receptor M2 (Homo sapiens) (UniProt P08172); assay: Agonist activity at human muscarinic M2 receptor expressed in HEK293 cells co-expressing HA-Galphaq/i5 assessed as induction of Galphaq/i5-mediated IP1 accumulation by HTRF assay; assay type: functional, cell-based
# T4 sequence (whole entry): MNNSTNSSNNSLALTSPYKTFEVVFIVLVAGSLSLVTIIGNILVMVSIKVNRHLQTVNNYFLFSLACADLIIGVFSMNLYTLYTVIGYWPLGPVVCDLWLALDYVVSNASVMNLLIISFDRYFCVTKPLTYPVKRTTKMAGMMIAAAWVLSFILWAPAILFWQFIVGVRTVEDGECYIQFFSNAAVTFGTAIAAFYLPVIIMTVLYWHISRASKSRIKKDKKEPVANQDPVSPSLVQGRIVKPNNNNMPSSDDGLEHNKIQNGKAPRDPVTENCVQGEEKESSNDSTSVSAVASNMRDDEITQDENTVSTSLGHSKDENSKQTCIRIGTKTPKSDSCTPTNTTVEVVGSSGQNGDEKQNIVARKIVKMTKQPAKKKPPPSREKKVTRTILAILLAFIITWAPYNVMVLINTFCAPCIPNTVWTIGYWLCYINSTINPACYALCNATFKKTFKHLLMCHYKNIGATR
# How it was run: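 HEK-293 cells transiently co-transfected with hM2R and hybrid Gαqi5-HA, run in agonist mode at 37 °C; IP1 accumulation measured. Carbachol control from 14 independent experiments in duplicate; test ligands from three or four independent experiments in duplicate.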
# [5] = target: T1, Muscarinic acetylcholine receptor M1; assay: Binding affinity to human muscarinic M1 receptor expressed in CHO-K9 cells incubated in dark at 22 degree C for 2 hrs by FACSCalibur flow cytometric saturation binding study; assay type: cell-based
# [6] = target: T4, Muscarinic acetylcholine receptor M2 (Homo sapiens); assay: Binding affinity to human muscarinic M2 receptor expressed in CHO-K9 cells assessed as association rate constant at 22 +/- 1 degree C incubated under shaking condition in dark for 1 to 300 mins by flow cytometric saturation binding study; assay type: cell-based
# [7] = target: T1, Muscarinic acetylcholine receptor M1; assay: Binding affinity to human muscarinic M1 receptor expressed in CHO-K9 cells incubated in dark measured after 60 mins by Hoechst H33342 dye based confocal plate reader assay; assay type: cell-based
# How it was run: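 Live CHO-hMxR cells (M1 or M2) incubated with fluorescent ligand at 22 °C in the dark for 1 h, washed, then imaged at once by high-content confocal plate reader.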
# [8] = target: T4, Muscarinic acetylcholine receptor M2 (Homo sapiens); assay: Binding affinity to human muscarinic M2 receptor expressed in CHO-K9 cells assessed as dissociation rate constant at 22 +/- 1 degree C preincubated for 120 mins followed by atropine addition by flow cytometric saturation binding study; assay type: cell-based
# How it was run: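 Dissociation followed by flow cytometry at 22 °C over 9 h. koff from three-parameter incomplete monophasic decline fit; three or four experiments in duplicate.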
# [9] = target: T5, Muscarinic acetylcholine receptor M2 (Homo sapiens, UniProt P08172); assay: Binding affinity to human muscarinic M2 receptor expressed in […] cells at 22 +/- 1 degree C preincubated for 110 mins followed by atropine addition by flow cytometric saturation binding study; assay type: cell-based
# T5 sequence (P08172 whole entry): T4 sequence (whole entry)
Ki [1] [nM],Ki [2] [nM],IC50 [3] [nM],Activity [4],Kd [5] [nM],K [6] [M⁻¹ s⁻¹],Kd [7] [nM],K [8] [min⁻¹],Kd [9] [nM],Structure (SMILES)
2.88,135,102,inactive,6.46,158000,–,–,–,CC1(C)C(/C=C/C=C/C=C2/N(CCCCCC(=O)NCCN3CCN(CCCCC4CCN(CC(=O)N5c6ccccc6NC(=O)c6ccccc65)CC4)CC3)c3ccc(S(=O)(=O)O)cc3C2(C)C)=[N+](CCCCS(=O)(=O)[O-])c2ccccc21.O=C(O)C(F)(F)F.O=C(O)C(F)(F)F
5.25,166,138,inactive,–,61700,26.3,0.0069,–,CC1(C)C(/C=C/C=C/C=C2/N(CCCCCC(=O)NCCNC(=O)CCc3cn(CCCCC4CCN(CC(=O)N5c6ccccc6NC(=O)c6ccccc65)CC4)cn3)c3ccc(S(=O)(=O)O)cc3C2(C)C)=[N+](CCCCS(=O)(=O)[O-])c2ccccc21.O=C(O)C(F)(F)F
2.29,407,37.2,inactive,–,81700,10,–,1.4,CC1(C)C(/C=C/C=C/C=C2/N(CCCCCC(=O)NCc3cc(C(=O)NCCNC(=O)CCc4cn(CCCCC5CCN(CC(=O)N6c7ccccc7NC(=O)c7ccccc76)CC5)cn4)cc(C(=O)NCCNC(=O)CCc4cn(CCCCC5CCN(CC(=O)N6c7ccccc7NC(=O)c7ccccc76)CC5)cn4)c3)c3ccc(S(=O)(=O)O)cc3C2(C)C)=[N+](CCCCS(=O)(=O)[O-])c2ccccc21.O=C(O)C(F)(F)F.O=C(O)C(F)(F)F.O=C(O)C(F)(F)F
